Laboratory results published in ChEMBL document CHEMBL5058577, “EUbOPEN Chemogenomics Library 2 (Multiplex)” (2022).

Tested on: Fibroblast
Assay: Multiplex assay against human fibroblast
Type: toxicity, cell-based
How it was run: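 On a CQ1 microscope at 37°C and 5% CO2, live cells were imaged after compound addition. They had been stained at seeding with Hoechst33342, BioTracker Green Microtubule Cytoskeleton Dye, MitoTracker Red and Annexin V Alexa Fluor 680. CellPathfinder machine-learning gating assigned cells to Hoechst high-intensity objects or normal cells, normal cells to healthy, pyknosed or fragmented nuclei, and pyknosed cells to mitotic or apoptotic. Tubulin, mitochondrial-mass and membrane-permeability phenotypes are per cents of healthy-nucleus cells.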

[1] = 12 h, 1 µM, compound concentration 1 uM, replicate 1
[2] = 12 h, 1 µM, compound concentration 1 uM, replicate 2
[3] = 12 h, 10 µM, compound concentration 10 uM, replicate 1
[4] = 12 h, 10 µM, compound concentration 10 uM, replicate 2
[5] = 24 h, 1 µM, compound concentration 1 uM, replicate 1
[6] = 24 h, 1 µM, compound concentration 1 uM, replicate 2
[7] = 24 h, 10 µM, compound concentration 10 uM, replicate 1
[8] = 24 h, 10 µM, compound concentration 10 uM, replicate 2
[9] = 48 h, 1 µM, compound concentration 1 uM, replicate 1
[10] = 48 h, 1 µM, compound concentration 1 uM, replicate 2
[11] = 48 h, 10 µM, compound concentration 10 uM, replicate 1
[12] = 48 h, 10 µM, compound concentration 10 uM, replicate 2

## Cl.N=C(N)NC(=O)Cc1c(Cl)cccc1Cl [GUANFACINE HYDROCHLORIDE]
[1]
  Population Apoptotic (%): 44%
  Population Fragmented Nuclei (%): 20%
  Population Healthy Nuclei (%): 62%
  Population Hoechst High Intensity Objects (%): 2%
  Population Membrane Permeable-Phenotype (%): 0%
  Population Mitochondria Different-Phenotype (%): 4%
  Population Mitotic Cells (%): 55%
  Population Normal (%): 97%
  Population Pyknosed Nuclei (%): 16%
  Population Tubulin-Different-Phenotype (%): 32%
  Total Cell Count: 167
[2]
  Population Apoptotic (%): 28%
  Population Fragmented Nuclei (%): 23%
  Population Healthy Nuclei (%): 45%
  Population Membrane Permeable-Phenotype (%): 3%
  Population Mitochondria Different-Phenotype (%): 7%
  Population Mitotic Cells (%): 71%
  Population Pyknosed Nuclei (%): 31%
  Population Tubulin-Different-Phenotype (%): 46%
  Total Cell Count: 149
[3]
  Population Apoptotic (%): 66%
  Population Fragmented Nuclei (%): 16%
  Population Healthy Nuclei (%): 68%
  Population Hoechst High Intensity Objects (%): 0%
  Population Membrane Permeable-Phenotype (%): 1%
  Population Mitochondria Different-Phenotype (%): 5%
  Population Mitotic Cells (%): 33%
  Population Normal (%): 99%
  Population Pyknosed Nuclei (%): 15%
  Population Tubulin-Different-Phenotype (%): 24%
  Total Cell Count: 139
[4]
  Population Apoptotic (%): 35%
  Population Fragmented Nuclei (%): 22%
  Population Healthy Nuclei (%): 47%
  Population Hoechst High Intensity Objects (%): 10%
  Population Membrane Permeable-Phenotype (%): 5%
  Population Mitotic Cells (%): 64%
  Population Normal (%): 89%
  Population Pyknosed Nuclei (%): 29%
  Population Tubulin-Different-Phenotype (%): 46%
  Total Cell Count: 127
[5]
  Population Apoptotic (%): 58%
  Population Fragmented Nuclei (%): 22%
  Population Healthy Nuclei (%): 62%
  Population Hoechst High Intensity Objects (%): 1%
  Population Membrane Permeable-Phenotype (%): 0%
  Population Mitochondria Different-Phenotype (%): 5%
  Population Mitotic Cells (%): 41%
  Population Normal (%): 98%
  Population Pyknosed Nuclei (%): 14%
  Population Tubulin-Different-Phenotype (%): 26%
  Total Cell Count: 169
[6]
  Population Apoptotic (%): 45%
  Population Fragmented Nuclei (%): 23%
  Population Healthy Nuclei (%): 46%
  Population Hoechst High Intensity Objects (%): 6%
  Population Membrane Permeable-Phenotype (%): 12%
  Population Mitochondria Different-Phenotype (%): 8%
  Population Mitotic Cells (%): 54%
  Population Normal (%): 93%
  Population Pyknosed Nuclei (%): 30%
  Population Tubulin-Different-Phenotype (%): 50%
  Total Cell Count: 130
[7]
  Population Apoptotic (%): 63%
  Population Fragmented Nuclei (%): 17%
  Population Healthy Nuclei (%): 68%
  Population Hoechst High Intensity Objects (%): 1%
  Population Membrane Permeable-Phenotype (%): 0%
  Population Mitochondria Different-Phenotype (%): 4%
  Population Mitotic Cells (%): 36%
  Population Normal (%): 98%
  Population Pyknosed Nuclei (%): 14%
  Population Tubulin-Different-Phenotype (%): 19%
  Total Cell Count: 137
[8]
  Population Apoptotic (%): 25%
  Population Fragmented Nuclei (%): 26%
  Population Healthy Nuclei (%): 55%
  Population Hoechst High Intensity Objects (%): 4%
  Population Membrane Permeable-Phenotype (%): 13%
  Population Mitochondria Different-Phenotype (%): 3%
  Population Mitotic Cells (%): 75%
  Population Normal (%): 95%
  Population Pyknosed Nuclei (%): 18%
  Population Tubulin-Different-Phenotype (%): 58%
  Total Cell Count: 114
[9]
  Population Apoptotic (%): 61%
  Population Fragmented Nuclei (%): 25%
  Population Healthy Nuclei (%): 63%
  Population Hoechst High Intensity Objects (%): 1%
  Population Membrane Permeable-Phenotype (%): 0%
  Population Mitochondria Different-Phenotype (%): 6%
  Population Mitotic Cells (%): 38%
  Population Normal (%): 98%
  Population Pyknosed Nuclei (%): 11%
  Population Tubulin-Different-Phenotype (%): 32%
  Total Cell Count: 162
[10]
  Population Apoptotic (%): 50%
  Population Fragmented Nuclei (%): 33%
  Population Healthy Nuclei (%): 45%
  Population Hoechst High Intensity Objects (%): 3%
  Population Membrane Permeable-Phenotype (%): 4%
  Population Mitochondria Different-Phenotype (%): 11%
  Population Mitotic Cells (%): 50%
  Population Normal (%): 96%
  Population Pyknosed Nuclei (%): 21%
  Population Tubulin-Different-Phenotype (%): 57%
  Total Cell Count: 145
[11]
  Population Apoptotic (%): 66%
  Population Fragmented Nuclei (%): 22%
  Population Healthy Nuclei (%): 67%
  Population Hoechst High Intensity Objects (%): 1%
  Population Membrane Permeable-Phenotype (%): 1%
  Population Mitochondria Different-Phenotype (%): 6%
  Population Mitotic Cells (%): 33%
  Population Normal (%): 98%
  Population Pyknosed Nuclei (%): 10%
  Population Tubulin-Different-Phenotype (%): 24%
  Total Cell Count: 142
[12]
  Population Apoptotic (%): 45%
  Population Fragmented Nuclei (%): 39%
  Population Healthy Nuclei (%): 41%
  Population Hoechst High Intensity Objects (%): 6%
  Population Membrane Permeable-Phenotype (%): 8%
  Population Mitochondria Different-Phenotype (%): 2%
  Population Mitotic Cells (%): 54%
  Population Normal (%): 93%
  Population Pyknosed Nuclei (%): 19%
  Population Tubulin-Different-Phenotype (%): 67%
  Total Cell Count: 120
